ChEMBL document CHEMBL1147233, “Chemistry and structure-activity relationship of HIV-1 integrase inhibitor integracide B and related natural products” (J Nat Prod, 2003)

Columns and labels:
[1] = target: T1, Human immunodeficiency virus type 1 integrase (Human immunodeficiency virus 1, UniProt Q7ZJM1); assay: Inhibition of recombinant HIV1 integrase using preprocessed donor DNA treated after washing excess enzyme by strand transfer assay
In short: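 Integrase preincubated with preprocessed donor DNA, unbound enzyme washed off, then target DNA and inhibitor added together. Strand transfer product measured. Final DMSO 10%. IC50 from serial 2-fold dilutions run in duplicate or triplicate; values without error limits are the average of these.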

[2] = target: Type II restriction enzyme EcoRI (Escherichia coli, UniProt P00642); assay: Inhibition of Escherichia coli ECOR1
Chain of Type II restriction enzyme EcoRI (P00642 whole entry): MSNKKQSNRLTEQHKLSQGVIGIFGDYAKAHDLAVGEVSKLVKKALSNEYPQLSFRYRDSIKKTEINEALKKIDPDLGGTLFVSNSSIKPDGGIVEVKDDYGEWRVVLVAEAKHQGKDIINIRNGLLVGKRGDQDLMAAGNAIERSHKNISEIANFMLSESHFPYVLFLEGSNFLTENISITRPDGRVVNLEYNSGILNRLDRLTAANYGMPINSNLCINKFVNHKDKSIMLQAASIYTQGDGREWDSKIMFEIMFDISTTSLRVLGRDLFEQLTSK

[3] = target: T1, Human immunodeficiency virus type 1 integrase; assay: Inhibition of recombinant HIV1 integrase using unprocessed donor DNA by coupled assay
In short: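 Unprocessed donor DNA and inhibitor incubated with recombinant integrase together for 30 min, then target DNA added; strand-transfer product measured. Final DMSO 10%. IC50 from serial 2-fold dilutions in duplicate or triplicate; values without error limits are the average of these.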

[4] = Inhibition of DNAse
[5] = system: Human immunodeficiency virus 1; assay: Antiviral activity against HIV1 infected in human H9 cells; type: functional; conditions: Human immunodeficiency virus 1, H9; read-out: CIC95
In short: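 Multiple-cycle viral spread assay in HIV-1-infected H9 T-lymphoid cells; value is CIC95, the concentration giving >95% protection from viral infection.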

[6] = target: T1, Human immunodeficiency virus type 1 integrase; assay: Inhibition of HIV1 integrase assessed as inhibition of 3'-end processing reaction
In short: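 Specific 3′-end processing of LTR donor-sequence oligonucleotide substrates, run with […]. IC₅₀ values without error limits are the average of duplicate or triplicate data sets.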

T1 sequence (Q7ZJM1 whole entry): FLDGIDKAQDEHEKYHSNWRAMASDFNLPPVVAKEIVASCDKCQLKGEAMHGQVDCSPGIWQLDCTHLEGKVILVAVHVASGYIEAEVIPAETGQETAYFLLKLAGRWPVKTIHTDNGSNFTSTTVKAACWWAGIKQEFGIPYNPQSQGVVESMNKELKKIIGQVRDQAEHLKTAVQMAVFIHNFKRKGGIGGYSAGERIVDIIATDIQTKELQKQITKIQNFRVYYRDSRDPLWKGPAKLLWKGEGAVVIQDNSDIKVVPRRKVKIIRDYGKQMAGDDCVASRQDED

Row | SMILES | IC50 [1] [µM] | IC50 [2] [µM] | IC50 [3] [µM] | IC50 [4] [µM] | IC95 [5] [µM] | IC50 [6] [µM]
1 | C=C(CC[C@@H](C)[C@H]1CC=C2C3=C([C@@H](O)[C@H](OC(C)=O)[C@@]21C)[C@@]1(C)C[C@@H](O)[C@H](O)C(C)(C)[C@@H]1CC3)C(C)C [INTEGRACIDE B] | > 100 | > 50 | 82 | > 50 | – | –
2 | C=C(CC[C@@H](C)[C@H]1C[C@H](OC)c2c3c(cc(C)c21)[C@@]1(C)C[C@@H](O)[C@H](O)C(C)(C)[C@@H]1CC3)C(C)C | > 100 | > 50 | 50 | > 50 | – | –
3 | C=C(CC[C@@H](C)[C@H]1CC=C2C3=C([C@@H](O)[C@H](OC(C)=O)[C@@]21C)[C@@]1(C)C[C@@H](OC(=O)CCC(=O)O)[C@H](O)C(C)(C)[C@@H]1CC3)C(C)C | 12 | > 50 | 3 | > 50 | 6 | –
4 | C=C(CC[C@@H](C)[C@H]1CC=C2C3=C([C@@H](O)[C@H](O)[C@@]21C)[C@@]1(C)C[C@@H](O)[C@H](O)C(C)(C)[C@@H]1CC3)C(C)C | > 50 | > 50 | 48 | > 50 | – | –
5 | C=C(CC[C@@H](C)[C@H]1CC=C2C3=C([C@@H](O)[C@H](OC(C)=O)[C@@]21C)[C@@]1(C)C[C@@H](O)[C@H](OCOC)C(C)(C)[C@@H]1CC3)C(C)C | > 80 | > 50 | > 80 | > 50 | – | –
6 | COC(=O)C[C@@](C)(O)CC(=O)O[C@@H]1C[C@]2(C)C3=C(CC[C@H]2C(C)(C)C1=O)[C@]1(C)CC[C@H]([C@H](C)CCC(O)C(C)(C)O)[C@@]1(C)CC3 (some centres not stated) | > 100 | > 50 | 70 | > 50 | – | –
7 | C[C@H](CCC(O)C(C)(C)O)[C@H]1CC[C@@]2(C)C3=C(CC[C@]12C)[C@@]1(C)C[C@@H](O)C(=O)C(C)(C)[C@@H]1CC3 (some centres not stated) [CLAVARINONE] | > 100 | > 50 | 68 | > 50 | – | –
8 | C=C(CC[C@@H](C)[C@H]1CC=C2C3=C(C(=O)[C@H](OC(C)=O)[C@@]21C)[C@@]1(C)C[C@@H](O)[C@H](O)C(C)(C)[C@@H]1CC3)C(C)C | > 100 | > 50 | 75 | > 50 | – | –
9 | C=C(CC[C@@H](C)[C@H]1CC=C2C3=C([C@@H](O)[C@H](OC(C)=O)[C@@]21C)[C@@]1(C)C[C@H]2OC(C)(C)O[C@@H]2C(C)(C)[C@@H]1CC3)C(C)C | > 50 | > 50 | > 50 | > 50 | – | –
10 | C=C(CC[C@@H](C)[C@H]1CC=C2C3=C([C@@H](O)[C@H](OC(C)=O)[C@@]21C)[C@@]1(C)C[C@@H](OCOC)[C@H](O)C(C)(C)[C@@H]1CC3)C(C)C | > 80 | > 50 | > 80 | > 50 | – | –
11 | C=C(CC[C@@H](C)[C@H]1CC=C2C3=C([C@@H](O)[C@H](OC(C)=O)[C@@]21C)[C@@]1(C)C[C@@H](O)[C@H](OC(=O)CCC(=O)O)C(C)(C)[C@@H]1CC3)C(C)C | 12 | > 50 | 3 | > 50 | 6 | 5
12 | C=C(CC[C@@H](C)[C@H]1CC=C2C3=C([C@@H](O)[C@H](OC(C)=O)[C@@]21C)[C@@]1(C)C[C@@H](OC(=O)CN)[C@H](OC(=O)CN)C(C)(C)[C@@H]1CC3)C(C)C | 11.5 | > 50 | 1.7 | 47 | – | –
13 | C=C(CC[C@@H](C)[C@H]1C[C@@H](OC)c2c3c(cc(C)c21)[C@@]1(C)C[C@@H](O)[C@H](O)C(C)(C)[C@@H]1CC3)C(C)C | > 100 | > 50 | 50 | > 50 | – | –

Continued, in another order:

Row | IC50 [1] [µM] | IC50 [2] [µM] | IC50 [3] [µM] | IC50 [4] [µM] | SMILES | IC95 [5] [µM] | IC50 [6] [µM]
14 | 40 | > 50 | 25 | > 50 | C=C(CC[C@@H](C)[C@H]1CC(=O)C2=C3CC[C@H]4C(C)(C)[C@@H](O)[C@H](O)C[C@]4(C)C3=C[C@H](OC(C)=O)[C@@]21C)C(C)C | – | –
15 | > 50 | > 50 | > 50 | > 50 | C=C(CC[C@@H](C)[C@H]1CC=C2C3=C([C@@H](O)[C@H](OC(C)=O)[C@@]21C)[C@@]1(C)C[C@@H]2O[C@@H]2C(C)(C)[C@@H]1CC3)C(C)C | – | –
16 | > 80 | > 50 | > 80 | > 50 | C=C(CC[C@@H](C)[C@H]1CC=C2C3=C([C@@H](O)[C@H](OC(C)=O)[C@@]21C)[C@@]1(C)C[C@@H](O)[C@H](OC(=O)c2ccccc2)C(C)(C)[C@@H]1CC3)C(C)C | – | –
17 | > 80 | > 50 | > 80 | > 50 | C=C(CC[C@@H](C)[C@H]1CC=C2C3=C([C@@H](O)[C@H](OC(C)=O)[C@@]21C)[C@@]1(C)C[C@@H](OC(=O)c2ccccc2)[C@H](O)C(C)(C)[C@@H]1CC3)C(C)C | – | –
18 | > 80 | > 50 | > 80 | > 50 | C=C(CC[C@@H](C)[C@H]1CC=C2C3=C([C@@H](O)[C@H](OC(C)=O)[C@@]21C)[C@@]1(C)C[C@@H](OCOC)[C@H](OCOC)C(C)(C)[C@@H]1CC3)C(C)C | – | –
19 | > 50 | > 50 | > 50 | > 50 | C=C(CC[C@@H](C)[C@H]1CC=C2C3=C([C@@H](O)[C@H](OC(C)=O)[C@@]21C)[C@@]1(C)C[C@@H](OC(=O)CCC(=O)OC)[C@H](O)C(C)(C)[C@@H]1CC3)C(C)C | – | –
20 | 85 | > 50 | 47 | > 50 | C[C@H](CCC(O)C(C)(C)O)[C@H]1CC[C@@]2(C)C3=C(CC[C@]12C)[C@@]1(C)C[C@@H](OC(=O)CC(C)(O)CC(=O)O)C(=O)C(C)(C)[C@@H]1CC3 (some centres not stated) [CLAVARIC ACID] | – | –
21 | > 50 | > 50 | > 50 | > 50 | C=C(CC[C@@H](C)[C@H]1CC=C2C3=C([C@@H](O)[C@H](OC(C)=O)[C@@]21C)[C@@]1(C)C[C@@H](OC(=O)CNC(=O)OCC2c4ccccc4-c4ccccc42)[C@H](O)C(C)(C)[C@@H]1CC3)C(C)C | – | –
22 | > 50 | > 50 | > 50 | > 50 | C=C(CC[C@@H](C)[C@H]1CC=C2C3=C([C@@H](O)[C@H](OC(C)=O)[C@@]21C)[C@@]1(C)C[C@@H](O)[C@H](OC(=O)CCC(=O)OC)C(C)(C)[C@@H]1CC3)C(C)C | – | –
23 | > 50 | > 50 | 18 | > 50 | C=C(CC[C@@H](C)[C@H]1CC=C2C3=C([C@@H](O)[C@H](OC(C)=O)[C@@]21C)[C@@]1(C)C[C@@H](O)[C@H](OC(=O)CN)C(C)(C)[C@@H]1CC3)C(C)C | – | –
24 | > 50 | > 50 | > 50 | > 50 | C=C(CC[C@@H](C)[C@H]1CC=C2C3=C([C@@H](O)[C@H](OC(C)=O)[C@@]21C)[C@@]1(C)C[C@@H](OC(=O)CNC(=O)OCC2c4ccccc4-c4ccccc42)[C@H](OC(=O)CNC(=O)OCC2c4ccccc4-c4ccccc42)C(C)(C)[C@@H]1CC3)C(C)C | – | –
25 | > 50 | > 50 | 8 | > 50 | C=C(CC[C@@H](C)[C@H]1CC=C2C3=C([C@@H](O)[C@H](OC(C)=O)[C@@]21C)[C@@]1(C)C[C@@H](OC(=O)CCC(=O)NO)[C@H](O)C(C)(C)[C@@H]1CC3)C(C)C | – | –
26 | > 50 | > 50 | 23 | > 50 | C=C(CC[C@@H](C)[C@H]1CC=C2C3=C([C@@H](O)[C@H](OC(C)=O)[C@@]21C)[C@@]1(C)C[C@@H](OC(=O)CN)[C@H](O)C(C)(C)[C@@H]1CC3)C(C)C | – | –
27 | > 50 | > 50 | > 50 | > 50 | C=C(CC[C@@H](C)[C@H]1CC=C2C3=C([C@@H](O)[C@H](OC(C)=O)[C@@]21C)[C@@]1(C)C[C@@H](OC(=O)CNC(=O)OC(C)(C)C)[C@H](O)C(C)(C)[C@@H]1CC3)C(C)C | – | –
28 | > 50 | > 50 | > 50 | > 50 | C=C(CC[C@@H](C)[C@H]1CC=C2C3=C([C@@H](OC(C)=O)[C@H](OC(C)=O)[C@@]21C)[C@@]1(C)C[C@@H](OC(C)=O)[C@H](OC(C)=O)C(C)(C)[C@@H]1CC3)C(C)C | – | –
29 | 4.8 | > 50 | 3.1 | > 50 | C=C(CC[C@@H](C)[C@H]1CC=C2C3=C([C@@H](O)[C@H](OC(C)=O)[C@@]21C)[C@@]1(C)CC[C@H](OS(=O)(=O)O)C(C)(C)[C@@H]1CC3)C(C)C | – | –
30 | > 69 | > 50 | > 69 | > 50 | C=C(CC[C@@H](C)[C@H]1CC=C2C3=C([C@@H](O)[C@H](OC(C)=O)[C@@]21C)[C@@]1(C)C[C@@H](OC(=O)c2ccccc2)[C@H](OC(=O)c2ccccc2)C(C)(C)[C@@H]1CC3)C(C)C | – | –
31 | > 50 | > 50 | > 50 | > 50 | C=C(CC[C@@H](C)[C@H]1CC=C2C3=C([C@@H](O)[C@H](OC(C)=O)[C@@]21C)[C@@]1(C)C[C@@H](OC(=O)CNC(=O)OC(C)(C)C)[C@H](OC(=O)CNC(=O)OC(C)(C)C)C(C)(C)[C@@H]1CC3)C(C)C | – | –
